Data reported in ChEMBL document CHEMBL2407023, “trans-Resveratrol in Gnetum gnemon protects against oxidative-stress-induced endothelial senescence” (J Nat Prod, 2013).
Active and inactive are the calls of the source.

Assays:
[1] = biological target: T1, NAD-dependent protein deacetylase sirtuin-1 (Homo sapiens) (UniProt Q96EB6); assay: Induction of SIRT1-mediated NRF-1 expression in H2O2-induced HUVEC pretreated for 1 day followed by compound washout and H2O2-treatment measured after 10 days by RT-PCR analysis; assay type: cell-based
T1 sequence (whole entry): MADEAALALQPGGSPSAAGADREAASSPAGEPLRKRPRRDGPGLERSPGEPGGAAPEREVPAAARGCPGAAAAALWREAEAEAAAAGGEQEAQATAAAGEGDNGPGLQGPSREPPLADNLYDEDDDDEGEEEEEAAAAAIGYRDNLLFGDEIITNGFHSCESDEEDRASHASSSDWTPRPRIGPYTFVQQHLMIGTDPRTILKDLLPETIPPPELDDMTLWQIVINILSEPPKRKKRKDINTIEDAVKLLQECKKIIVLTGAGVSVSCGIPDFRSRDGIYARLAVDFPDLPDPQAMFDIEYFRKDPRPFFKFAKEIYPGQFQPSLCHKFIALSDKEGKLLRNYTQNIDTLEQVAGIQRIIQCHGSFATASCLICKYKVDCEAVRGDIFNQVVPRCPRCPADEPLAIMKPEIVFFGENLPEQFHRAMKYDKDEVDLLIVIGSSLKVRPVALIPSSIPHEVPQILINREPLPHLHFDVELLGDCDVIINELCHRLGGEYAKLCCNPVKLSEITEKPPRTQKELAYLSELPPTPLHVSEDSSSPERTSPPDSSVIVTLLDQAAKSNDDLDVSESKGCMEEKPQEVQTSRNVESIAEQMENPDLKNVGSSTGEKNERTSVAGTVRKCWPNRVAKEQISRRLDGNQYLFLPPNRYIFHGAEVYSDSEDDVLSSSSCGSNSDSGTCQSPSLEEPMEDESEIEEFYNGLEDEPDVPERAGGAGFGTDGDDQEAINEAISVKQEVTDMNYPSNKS
Procedure, shortened: (§1)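 HUVEC were treated with compound at 100 μmol/L and H2O2 as in the senescence protocol. Total RNA was DNase-treated, then reverse transcribed with random hexamers and oligo d(T). mRNA was quantified by SYBR green real-time PCR relative to β-actin. Primer quality was checked by dissociation curves, standard-curve slopes and no-RT reactions.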

[2] = biological target: T1, NAD-dependent protein deacetylase sirtuin-1 (Homo sapiens); assay: Induction of SIRT1-mediated TFAM expression in H2O2-induced HUVEC pretreated for 1 day followed by compound washout and H2O2-treatment measured after 10 days by RT-PCR analysis; assay type: cell-based; procedure, shortened: as §1
HUVEC [3] = assay: Induction of mitochondrial biogenesis in H2O2-induced HUVEC at 100 umol/L pretreated for 1 day followed by compound washout and H2O2-treatment measured after 10 days by MitoTracker Red staining-based assay; assay type: functional, cell-based; conditions: Homo sapiens
Procedure, shortened: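 HUVEC were grown in chamber slides to 80% confluence and treated with compound at 100 μmol/L plus H2O2. At 10 days after H2O2, cells were stained 15 min with 100 nM MitoTracker Red CMXRos in prewarmed medium. Nuclei were counterstained with DAPI and cells imaged by fluorescence microscopy.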

[4] = biological target: T1, NAD-dependent protein deacetylase sirtuin-1 (Homo sapiens); assay: Activation of SIRT1 (unknown origin) by fluorescence assay
Procedure, shortened: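 HUVEC exposed to compounds at 100 μmol/L were assayed for SIRT1 activity with a fluorescent SIRT1 activity kit, following the manufacturer's protocol. NAD+ was the positive control. Comparison was against vehicle control, n = 3.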

HUVEC [5] = assay: Effect on eNOS expression in H2O2-induced HUVEC pretreated for 1 day followed by compound washout and H2O2-treatment measured after 10 days by immunoblotting analysis; assay type: functional, cell-based; conditions: Homo sapiens
Procedure, shortened: (§2)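 HUVEC at PDL 10−11 were pretreated 1 day with compound at 100 μmol/L in EGM-2 (vehicle 0.05% DMSO). Cells were washed and exposed to 100 μmol/L H2O2 for 1 h. They were then reseeded and cultured 10 days with compound. Lysates were made in Tris/NP40/SDS buffer with protease and phosphatase inhibitors and immunoblotted. β-actin was the loading reference, with ECL detection.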

HUVEC [6] = assay: Effect on PAI-1 expression in H2O2-induced HUVEC pretreated for 1 day followed by compound washout and H2O2-treatment measured after 10 days by immunoblotting analysis; assay type: functional, cell-based; conditions: Homo sapiens; procedure, shortened: as §2
HUVEC [7] = assay: Effect on SIRT1 expression in H2O2-induced HUVEC pretreated for 1 day followed by compound washout and H2O2-treatment measured after 10 days by immunoblotting analysis; assay type: functional, cell-based; conditions: Homo sapiens; procedure, shortened: as §2
HUVEC [8] = assay: Effect on p53 expression in H2O2-induced HUVEC pretreated for 1 day followed by compound washout and H2O2-treatment measured after 10 days by immunoblotting analysis; assay type: functional, cell-based; conditions: Homo sapiens; procedure, shortened: as §2
HUVEC [9] = assay: Inhibition of H2O2-induced HUVEC senescence assessed as change in cellular morphology pretreated for 1 day followed by compound washout and H2O2-treatment measured after 10 days by hematoxylin staining-based assay; assay type: functional, cell-based; conditions: Homo sapiens
Procedure, shortened: (§3)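 HUVEC at PDL 10−11 were grown to 80% confluence and pretreated 1 day with compound at 100 μmol/L (vehicle 0.05% DMSO). After washing, they received 100 μmol/L H2O2 for 1 h and were reseeded at 1 × 10^6 per dish. Culture continued 10 days with compound. Fixed cells were scored for SA-βgal-positive proportion, with hematoxylin counterstain for morphology; n = 3.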

HUVEC [10] = assay: Inhibition of H2O2-induced HUVEC senescence pretreated for 1 day followed by compound washout and H2O2-treatment measured after 10 days by SA-beta galactosidase staining-based assay; assay type: functional, cell-based; conditions: Homo sapiens; procedure, shortened: as §3

Oc1ccc(/C=C/c2cc(O)cc(O)c2)cc1
active: Activity [1] | Activity [2] | Activity (HUVEC [3]) | Activity [4] | Activity (HUVEC [5]) | Activity (HUVEC [6]) | Activity (HUVEC [7]) | Activity (HUVEC [8]) | inhibition (HUVEC [9]) | inhibition (HUVEC [10])
